Measurements from different studies.
Each line is one published result; the experiments were not run side by side. pIC50: −log10 of the molar value.
CDK4 with cyclin D1: Cyclin-dependent kinase 4, with cyclin D1 (CDK4, Homo sapiens, UniProt P11802)
CDK4 with cyclin D3: Cyclin-dependent kinase 4, with cyclin D3 (CDK4, Homo sapiens, UniProt P11802)
CHRM2: Muscarinic acetylcholine receptor M2 (CHRM2, Homo sapiens, UniProt P08172)
AMY2: Pancreatic alpha-amylase (AMY2, Sus scrofa, UniProt P00690)

CN(C)C(=O)c1cc2cnc(Nc3ccc(-c4cccc5c(=O)cc(N6CCOCC6)oc45)cc3)nc2n1C1CCCC1 — pIC50 (CDK4 with cyclin D1; enzyme activity, inhibitor, radiometric): 6.65
CNS(=O)(=O)c1ccc(Nc2ncc3cc(Cl)c(=O)n(C4CCCC4)c3n2)c(C)c1 — pIC50 (CDK4 with cyclin D3; enzyme activity, inhibitor, radiometric): 7.66
CN(C)C(=O)c1cc2cnc(Nc3cccc4c(=O)cc(N5CCOCC5)oc34)nc2n1C1CCCC1 — pIC50 (CDK4 with cyclin D1; enzyme activity, inhibitor, radiometric): < 5.00
CNS(=O)(=O)c1ccc(Nc2ncc(C(F)(F)F)c(N3CCC(C)(O)CC3)n2)c(C)c1 — pIC50 (CDK4 with cyclin D3; enzyme activity, inhibitor, radiometric): 6.70
O=C(CCNC(=O)CNC(=O)CC(c1ccccc1)(c1ccccc1)c1ccccc1)NC[C@@H]1CCCN(Cc2ccc(F)nc2)C1 — pIC50 (CHRM2; ligand displacement, radioligand; cell membranes): < 4.52
NC(=O)c1nnn(Cc2cc(Cl)c(C(=O)c3ccc(Cl)cc3)c(Cl)c2)c1N — pIC50 (CHRM2; cAMP, antagonist): 5.73
O=C(CCNC(=O)CNC(=O)CC(c1ccccc1)(c1ccccc1)c1ccccc1)NC[C@H]1CCCN(Cc2ccc(F)cc2)C1 — pIC50 (CHRM2; ligand displacement, radioligand; cell membranes): 4.86
O=c1c(O)c(-c2ccc(O)cc2)oc2c(Br)c(O)c(Br)c(O)c12 — pIC50 (AMY2; enzyme activity, inhibitor): 5.43
CNS(=O)(=O)c1ccc(Nc2ncc(C(F)(F)F)c([C@H]3CC[C@](C)(O)CC3)n2)c(C)c1 — pIC50 (CDK4 with cyclin D3; enzyme activity, inhibitor, radiometric): 6.61
O=c1cc(-c2ccc(O)c(O)c2)oc2cc(O)cc(O)c12 — pIC50 (AMY2; enzyme activity, inhibitor): 5.66
CC(C)(C)NS(=O)(=O)c1cccc(C(=O)N2CC3(CCC4(CC4)CC3)c3cc(NS(C)(=O)=O)ccc32)c1 — pIC50 (Kinesin-like protein KIF18B (Homo sapiens, UniProt Q86Y91); ATPase activity, inhibitor): < 4.00
CN(C)C(=O)c1cc2cnc(Nc3ccc4c(=O)cc(N5CCOCC5)oc4c3)nc2n1C1CCCC1 — pIC50 (CDK4 with cyclin D1; enzyme activity, inhibitor, radiometric): 8.38
CNS(=O)(=O)c1ccc(Nc2ncc(C(F)(F)F)c(N3CCCC(C)(O)C3)n2)c(C)c1 (stereo not shown) — pIC50 (CDK4 with cyclin D3; enzyme activity, inhibitor, radiometric): 6.15
CN(C)C(=O)c1cc2cnc(Nc3ccc(-c4cccc5c(=O)cc(N6CCOCC6)oc45)cn3)nc2n1C1CCCC1 — pIC50 (CDK4 with cyclin D1; enzyme activity, inhibitor, radiometric): 6.34
O=c1c(O)c(-c2ccc(O)c(O)c2)oc2c(Br)c(O)c(Br)c(O)c12 — pIC50 (AMY2; enzyme activity, inhibitor): 4.70
Cc1c(N2CCOCC2)oc2c(-c3ccc(Nc4ncc5cc(C(=O)N(C)C)n(C6CCCC6)c5n4)cc3F)cccc2c1=O — pIC50 (CDK4 with cyclin D1; enzyme activity, inhibitor, radiometric): 5.48
C[C@H]1CN(C(=O)CC#N)[C@]12CCN(c1ncnc3[nH]ccc13)C2 — pIC50 (Organic anion transporter 3 (SLC22A8, Homo sapiens, UniProt Q8TCC7); transporter uptake, inhibitor): 5.20
CN(C)C(=O)c1cc2cnc(Nc3cncc(-c4cccc5c(=O)cc(N6CCOCC6)oc45)c3)nc2n1C1CCCC1 — pIC50 (CDK4 with cyclin D1; enzyme activity, inhibitor, radiometric): 7.27
Cc1cc(O)c(-c2ccc([C@@H](C)CN(C)C)cc2)c2c1[nH]c(=O)c1sccc12 — pIC50 (CDK4 with cyclin D1; enzyme activity, inhibitor): < 6.00
